# Reference: ChEMBL document CHEMBL4043182, “On the synthesis of quinone-based BODIPY hybrids: New insights on antitumor activity and mechanism of action in cancer cells” (Bioorg Med Chem Lett, 2017)
# Calls of active or inactive are those of the source. The calls are words filed in the database; no cut-off is given here.
# Assays:
# PC-3 [1] = assay: Induction of oxidative stress in human PC3 cells assessed as total GSSG levels at 5 uM after 24 hrs by spectrophotometric analysis (reference value: 1.11 +/- 0.12 microg/mg); assay type: functional
# PC-3 [2] = assay: Induction of lipid peroxidation in human PC3 cells assessed as increase in MDA levels at 2.5 to 10 uM treated 24 hrs post NAC addition measured after 24 hrs by TBARS assay; assay type: functional, cell-based
# In short: (§1)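 TBARS: cells were exposed 24 h, with or without 24 h prior 5 mM NAC, and lysed in Tris-HCl. Lysate was heated with TCA/0.25 M HCl and 6.7 mg/mL TBA for 15 min at 100 °C, centrifuged, and read at 532 nm. Hydrolyzed tetramethoxypropane served as standard, with values normalized to protein. H2O2 (10 µM) was the positive control. Three independent experiments in triplicate; ANOVA/Tukey.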
# SF-295 [3] = assay: Induction of oxidative stress in human SF295 cells assessed as total intracellular thiol levels at 5 uM after 24 hrs by spectrophotometric analysis (reference value: 4.51 +/- 0.83 microg/mg); assay type: functional
# [4] = Selective index, ratio of IC50 for mouse L929 cells to IC50 for human MDA-MB-435 cells
# In short: (§2)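 Selectivity index is the ratio of the IC50 in a non-cancer murine line (V79 or L929) to the IC50 in the cancer line. […] MTT was 0.5 mg/mL for 3 h, formazan dissolved in DMSO and read at 595 nm as % of control. IC50s were derived by nonlinear regression; triplicate, at least three repeats.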
# HCT-116 [5] = assay: Geno-toxicity in human HCT116 cells assessed as induction of DNA damage at 2.5 to 10 uM after 24 hrs in absence of NAC by alkaline comet assay; assay type: functional, cell-based
# In short: (§3)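 Alkaline comet assay after 24 h at 2.5, 5 and 10 µM, with or without 24 h pretreatment with 5 mM NAC. Cells were trypsinized and embedded in 0.75% low-melting agarose, then lysed at pH 10, 4 °C, ≥1 h. DNA was unwound 20 min at pH >13 and electrophoresed 20 min at 25 V, 300 mA (0.86 V/cm), then stained with ethidium bromide. 100 cells (2 slides) were scored in classes 0–4 for a damage index. Mean ± SEM, three independent experiments in triplicate.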
# SF-295 [6] = assay: Antiproliferative activity against human SF295 cells after 72 hrs by MTT assay; assay type: functional, cell-based; details: SF-295, 72 h
# In short: (§4)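 MTT reduction: cancer lines plated at 0.7×10^5 to 0.3×10^6 cells/well, V79 and L929 fibroblasts at 0.5×10^5 cells/well. Compounds in DMSO (0.1%) were given for 24 h at 0.04–40.92 µM or 72 h at 0.04–8.19 µM. Fresh medium with 0.5 mg/mL MTT was added for 3 h, then formazan was dissolved in DMSO and read at 595 nm as % of control. IC50 came from nonlinear regression with 95% CI. Doxorubicin (0.001–1.06 µM) was the positive control. Triplicate, ≥3 repeats.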
# [7] = Selective index, ratio of IC50 for mouse L929 cells to IC50 for human HCT116 cells; in short: as §2
# [8] = Selective index, ratio of IC50 for chinese hamster V79 cells to IC50 for human PC3 cells; in short: as §2
# HCT-116 [9] = assay: Induction of oxidative stress in human HCT116 cells assessed as total GSH levels at 5 uM treated 24 hrs post NAC addition measured after 24 hrs by spectrophotometric analysis (reference value: 3.74 +/- 0.55 microg/mg); assay type: functional
# L929 [10] = assay: Cytotoxicity against mouse L929 cells after 24 hrs in presence of GSH-OEt by MTT assay; assay type: cell-based; details: L929, 24 h
# In short: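 24 h MTT exposure (0.04–40.92 µM in 0.1% DMSO), with or without co-treatment with GSH ethyl ester (15 mM) to gauge the ROS contribution. MTT was 0.5 mg/mL for 3 h, with formazan dissolved in DMSO and absorbance at 595 nm expressed as % of control. Triplicate, repeated at least three times.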
# SF-295 [11] = assay: Induction of lipid peroxidation in human SF295 cells assessed as increase in MDA levels at 2.5 to 10 uM after 24 hrs in absence of NAC by TBARS assay; assay type: functional, cell-based; in short: as §1
# HCT-116 [12] = assay: Induction of oxidative stress in human HCT116 cells assessed as GSH to GSSG ratio at 5 uM after 24 hrs by spectrophotometric analysis (reference value: 3.09 +/- 0.33 microg/mg); assay type: functional
# SW-620 = assay: Antiproliferative activity against human SW620 cells after 72 hrs by MTT assay; assay type: functional, cell-based; details: SW-620, 72 h; in short: as §4
# [13] = Selectivity index, ratio of IC50 for mouse L929 cells to IC50 for human PC3 cells; assay type: functional; in short: as §2
# SF-295 [14] = assay: Induction of oxidative stress in human SF295 cells assessed as total intracellular thiol levels at 5 uM treated 24 hrs post NAC addition measured after 24 hrs by spectrophotometric analysis (reference value: 4.51 +/- 0.83 microg/mg); assay type: functional
# In short: (§5)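 Cells were pretreated 24 h with 5 mM NAC, then exposed 24 h to test compound at 5 µM. Controls received 0.1% DMSO. Extracts were prepared by sonication and HClO4 precipitation, then neutralized with KOH. Total glutathione was read by DTNB/glutathione reductase/NADPH rate at 412 nm. GSSG was measured after 4-vinylpyridine (0.1%, 1 h, RT) and GSH derived by difference. Values are normalized to protein, triplicates, three independent runs.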
# PC-3 [15] = assay: Induction of oxidative stress in human PC3 cells assessed as total intracellular thiol levels at 5 uM after 24 hrs by spectrophotometric analysis (reference value: 4.23 +/- 0.75 microg/mg); assay type: functional
# SF-295 [16] = assay: Induction of oxidative stress in human SF295 cells assessed as total GSSG levels at 5 uM treated 24 hrs post NAC addition measured after 24 hrs by spectrophotometric analysis (reference value: 1.31 +/- 0.55 microg/mg); assay type: functional; in short: as §5
# SF-295 [17] = assay: Induction of oxidative stress in human SF295 cells assessed as total GSH levels at 5 uM treated 24 hrs post NAC addition measured after 24 hrs by spectrophotometric analysis (reference value: 3.16 +/- 0.21 microg/mg); assay type: functional; in short: as §5
# L929 [18] = assay: Induction of oxidative stress in mouse L929 cells assessed as total GSH levels at 5 uM after 24 hrs by spectrophotometric analysis (reference value: 3.76 +/- 0.51 microg/mg); assay type: cell-based; details: l929, 24 h
# SF-295 [19] = assay: Geno-toxicity in human SF295 cells assessed as induction of DNA damage at 2.5 to 10 uM after 24 hrs in absence of NAC by alkaline comet assay; assay type: functional, cell-based; in short: as §3
# [20] = Selective index, ratio of IC50 for chinese hamster V79 cells to IC50 for human HCT116 cells; in short: as §2
# HCT-116 [21] = assay: Induction of lipid peroxidation in human HCT116 cells assessed as increase in MDA levels at 2.5 to 10 uM treated 24 hrs post NAC addition measured after 24 hrs by TBARS assay; assay type: functional, cell-based; in short: as §1
# HCT-116 [22] = assay: Induction of oxidative stress in human HCT116 cells assessed as total intracellular thiol levels at 5 uM treated 24 hrs post NAC addition measured after 24 hrs by spectrophotometric analysis (reference value: 5.02 +/- 0.91 microg/mg); assay type: functional
smiles,measurement,setting,value
CC1(C)OC2=C(C(=O)C(=O)c3ccccc32)C1n1cc(CNC2=[N+]3C(=C(c4ccccc4)c4ccc(Cl)n4[B-]3(F)F)C=C2)nn1 (stereo not drawn),Activity,PC-3 [1],2.16 µg/mg
same,Activity,PC-3 [2],inactive
same,Activity,SF-295 [3],3.44 µg/mg
same,Ratio IC50,[4],1.1
same,Activity,HCT-116 [5],Active
same,IC50,SF-295 [6],280 nM
same,Ratio IC50,[7],3
same,Ratio IC50,[8],1.7
same,Activity,HCT-116 [9],3.71 µg/mg
same,IC50,L929 [10],12400 nM
same,Activity,SF-295 [11],Active
same,Activity,HCT-116 [12],0.56 µg/mg
same,IC50,SW-620,680 nM
same,Ratio IC50,[13],2.4
same,Activity,SF-295 [14],4.72 µg/mg
same,Activity,PC-3 [15],3.53 µg/mg
same,Activity,SF-295 [16],1.21 µg/mg
same,Activity,SF-295 [17],3.47 µg/mg
same,Activity,L929 [18],1.15 µg/mg
same,Activity,SF-295 [19],Active
same,Ratio IC50,[20],2
same,Activity,HCT-116 [21],inactive
same,Activity,HCT-116 [22],5.12 µg/mg
